Assay results: ChEMBL document CHEMBL1146634, “Sulphonamide-based small molecule VLA-4 antagonists” (Bioorg Med Chem Lett, 2003)

Key:
Integrin alpha-4/beta-1 [1] = molecular target: T1, Integrin alpha-4/beta-1 (Homo sapiens, UniProt P05556+P13612); test: Inhibition of CS-1 fragment binding to Very late antigen 4 expressed in Ramos cells in 10% fetal bovine serum(FBS); type: cell-based
Integrin alpha-4/beta-1 [2] = molecular target: T1, Integrin alpha-4/beta-1; test: Inhibition of CS-1 fragment binding to Very late antigen 4 (VLA-4) expressed in Ramos cells; type: cell-based
[3] = Half-life period in cynomolgus monkey; type: ADME; settings: cercopithecidae, in vivo
[4] = Oral bioavailability in cynomolgus monkey; type: ADME, organism-based, Macaca fascicularis; settings: in vivo
[5] = Cmax in cynomolgus monkey by iv administration; type: ADME, organism-based; set-up: route intravenous; settings: cercopithecidae, in vivo
[6] = Cmax in cynomolgus monkey by po administration; type: ADME, organism-based; set-up: route oral; settings: cercopithecidae, in vivo
[7] = Pharmacokinetic property(Vdss) in cynomolgus monkey; type: ADME, organism-based; settings: cercopithecidae, in vivo; read-out: Vdss
[8] = Plasma clearance in cynomolgus monkey; type: ADME, organism-based; settings: cercopithecidae
Mus musculus [9] = test: Inhibition of eosinophil infiltration in the murine asthma model tested in vivo at a dose of 10 mg/kg (intravenous); type: functional; settings: route intranasal, in the assay text read “intranasal” for “intravenous”
Summary of the method: (§1)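 Mice were ovalbumin-sensitized and challenged. Twenty-four hours after the final OVA challenge, they were exsanguinated and the right lung lavaged (0.4 mL saline ×3). Total BAL cells were counted, then the pelleted cells were smeared, stained with Discombe's fluid (eosin/acetone) and counterstained with 0.07% methylene blue for eosinophil counts. Inhibition is expressed relative to OVA-challenged animals.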

Mus musculus [10] = test: Inhibition of eosinophil infiltration in the murine asthma model tested in vivo at a dose of 5 mg/kg (intravenous); type: functional; summary of the method: as §1
Mus musculus [11] = test: Inhibition of eosinophil infiltration in the murine asthma model tested in vivo by po administration at a dose of 10 mg/kg (peroral); type: functional; summary of the method: as §1
Mus musculus [12] = test: Inhibition of eosinophil infiltration in the murine asthma model tested in vivo by po administration at a dose of 25 mg/kg (peroral); type: functional; summary of the method: as §1
Mus musculus [13] = test: Reduction in eosinophil count in murine asthma model tested in vivo by at a dose of 10 mg/kg (intravenous); type: functional; summary of the method: as §1
Mus musculus [14] = test: Reduction in eosinophil count in murine asthma model tested in vivo by po administration at a dose of 10 mg/kg (peroral); type: functional; summary of the method: as §1
Mus musculus [15] = test: Reduction in eosinophil count in murine asthma model tested in vivo by po administration at a dose of 25 mg/kg (peroral); type: functional; summary of the method: as §1
Mus musculus [16] = test: Eosinophil count in murine asthma model tested in vivo at a dose of 5 mg/kg (intravenous)

T1 sequence (P05556 whole entry, the tested form may be a part): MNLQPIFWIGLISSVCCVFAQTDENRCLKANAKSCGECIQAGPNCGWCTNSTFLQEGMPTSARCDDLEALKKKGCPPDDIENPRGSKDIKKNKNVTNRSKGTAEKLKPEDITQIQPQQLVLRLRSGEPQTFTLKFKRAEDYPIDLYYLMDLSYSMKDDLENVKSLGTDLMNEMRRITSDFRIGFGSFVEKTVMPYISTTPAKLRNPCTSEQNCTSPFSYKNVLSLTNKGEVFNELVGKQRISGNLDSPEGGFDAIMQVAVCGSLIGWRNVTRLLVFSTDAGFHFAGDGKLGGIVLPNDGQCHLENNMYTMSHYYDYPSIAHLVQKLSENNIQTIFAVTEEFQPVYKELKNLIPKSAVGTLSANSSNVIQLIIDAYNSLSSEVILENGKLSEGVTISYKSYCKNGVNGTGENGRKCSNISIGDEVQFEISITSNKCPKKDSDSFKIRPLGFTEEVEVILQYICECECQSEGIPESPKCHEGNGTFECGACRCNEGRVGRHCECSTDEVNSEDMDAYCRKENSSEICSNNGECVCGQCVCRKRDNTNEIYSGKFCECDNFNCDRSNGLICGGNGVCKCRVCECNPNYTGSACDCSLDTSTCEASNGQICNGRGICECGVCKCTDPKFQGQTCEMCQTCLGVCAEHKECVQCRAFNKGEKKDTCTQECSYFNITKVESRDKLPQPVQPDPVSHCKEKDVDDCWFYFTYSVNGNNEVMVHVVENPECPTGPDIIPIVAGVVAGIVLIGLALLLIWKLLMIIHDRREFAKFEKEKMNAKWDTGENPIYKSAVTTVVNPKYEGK
T1 sequence (P13612 whole entry, the tested form may be a part): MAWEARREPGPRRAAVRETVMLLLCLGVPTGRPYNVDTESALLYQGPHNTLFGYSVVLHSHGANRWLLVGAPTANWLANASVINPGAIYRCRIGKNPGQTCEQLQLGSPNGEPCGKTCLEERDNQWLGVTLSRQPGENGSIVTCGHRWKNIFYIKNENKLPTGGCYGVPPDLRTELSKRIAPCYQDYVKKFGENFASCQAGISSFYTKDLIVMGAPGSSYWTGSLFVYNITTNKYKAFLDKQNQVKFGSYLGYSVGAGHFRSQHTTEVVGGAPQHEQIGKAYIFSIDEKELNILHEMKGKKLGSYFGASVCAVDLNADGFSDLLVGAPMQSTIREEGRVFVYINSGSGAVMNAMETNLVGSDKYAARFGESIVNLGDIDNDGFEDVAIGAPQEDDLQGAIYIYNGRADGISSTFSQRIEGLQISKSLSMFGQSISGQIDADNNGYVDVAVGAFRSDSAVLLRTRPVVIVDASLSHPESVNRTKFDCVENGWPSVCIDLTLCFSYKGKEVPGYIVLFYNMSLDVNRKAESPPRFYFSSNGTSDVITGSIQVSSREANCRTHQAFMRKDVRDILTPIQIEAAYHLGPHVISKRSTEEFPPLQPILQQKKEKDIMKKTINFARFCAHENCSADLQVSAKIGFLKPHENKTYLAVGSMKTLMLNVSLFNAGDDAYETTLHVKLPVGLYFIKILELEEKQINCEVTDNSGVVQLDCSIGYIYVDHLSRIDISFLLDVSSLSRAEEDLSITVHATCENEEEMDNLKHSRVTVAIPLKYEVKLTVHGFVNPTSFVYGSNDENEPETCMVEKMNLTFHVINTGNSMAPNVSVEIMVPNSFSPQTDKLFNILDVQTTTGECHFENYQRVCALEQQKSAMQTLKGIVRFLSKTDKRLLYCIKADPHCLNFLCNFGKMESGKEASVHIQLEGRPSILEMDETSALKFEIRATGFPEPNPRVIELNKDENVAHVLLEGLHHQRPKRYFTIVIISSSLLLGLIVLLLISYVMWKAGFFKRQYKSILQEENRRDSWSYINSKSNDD

SMILES | IC50 (Integrin alpha-4/beta-1 [1]) [nM] | IC50 (Integrin alpha-4/beta-1 [2]) [nM] | further results
O=C(O)CN(CC(=O)N[C@@H](Cc1ccc(OCc2c(Cl)cccc2Cl)cc1)C(=O)O)S(=O)(=O)c1cccs1 | 10 | 0.8 | –
O=C(O)CN(CC(=O)N[C@@H](Cc1ccc(OCc2c(Cl)cccc2Cl)cc1)C(=O)O)S(=O)(=O)c1ccccn1 | 10 | 1.5 | –
O=C(O)CN(CC(=O)N[C@@H](Cc1ccc(OCc2c(Cl)cccc2Cl)cc1)C(=O)O)S(=O)(=O)c1ccc(F)cc1 | 10 | 0.7 | –
CN([C@@H](CCC(=O)O)C(=O)N[C@@H](Cc1ccc(OCc2c(Cl)cccc2Cl)cc1)C(=O)O)S(=O)(=O)c1ccccc1 | 2 | 0.1 | –
O=C(O)CN(CC(=O)N[C@@H](Cc1ccc(OCc2c(Cl)cccc2Cl)cc1)C(=O)O)S(=O)(=O)c1ccccc1 | 8 | 0.6 | half-life [3]: 6.6 min; bioavailability [4]: 26.9%; Cmax [5]: 528 ng/mL; Cmax [6]: 101 ng/mL; Vd [7]: 0.303 L/kg; clearance [8]: 58.8 mL/min/kg; EOS inhibition (Mus musculus [9]): 50%; EOS inhibition (Mus musculus [10]): 28%; EOS inhibition (Mus musculus [11]): 69%; EOS inhibition (Mus musculus [12]): 75%; EOS count (Mus musculus [13]): 4.36 10^5 cells; EOS count (Mus musculus [14]): 2.67 10^5 cells; EOS count (Mus musculus [15]): 2.16 10^5 cells; EOS count (Mus musculus [16]): 6.26 10^5 cells
CN([C@@H](CC(=O)O)C(=O)N[C@@H](Cc1ccc(OCc2c(Cl)cccc2Cl)cc1)C(=O)O)S(=O)(=O)c1ccccc1 | – | 2 | –
O=C(O)CC[C@H](NS(=O)(=O)c1ccc2ccccc2c1)C(=O)N[C@@H](Cc1ccc(OCc2c(Cl)cccc2Cl)cc1)C(=O)O | – | 2 | –
O=C(O)CC[C@H](NS(=O)(=O)c1ccc2ccccc2c1)C(=O)N[C@@H](Cc1ccccc1)C(=O)O | – | 180 | –
CN([C@@H](CCC(=O)O)C(=O)N[C@@H](Cc1ccc(OCc2c(Cl)cccc2Cl)cc1)C(=O)O)S(=O)(=O)c1ccc2ccccc2c1 | – | 1 | –
